Active and inactive are the calls of the source. The rule behind the calls is not given here.
Experiments:
HEK-293T [1] = assay: Induction of nonmyristoylated AKT2 M225G and kinase dead D289A mutant Thr308 hyperphosphorylation expressed in HEK293T cells at 10 uM after 30 mins by immunoblotting; type: cell-based
[2] = Inhibition of myristoylated AKT2 M225G mutant expressed in HEK293T cells by in vitro immunoprecipitation kinase assay; type: cell-based; conditions: hek-293t
In short: (§1)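 Myristoylated HA-tagged Akt (wild-type or analog-sensitive isoforms) was transfected by Lipofectamine into HEK293T cells. Cells were lysed in Tris pH 7.5/NaCl/EDTA/EGTA/Triton buffer with protease and phosphatase inhibitors. Akt was immunoprecipitated overnight at 4°C on BSA-blocked anti-HA matrix, and the washed immunoprecipitate was used for the in vitro kinase assay. IC50 was determined from kinase activity.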

[3] = system: RAC-alpha serine/threonine-protein kinase (Homo sapiens), P31749 [M227G]; assay: Inhibition of myristoylated AKT1 M227G mutant expressed in HEK293T cells assessed as reduction of GSK3-beta Ser9 phosphorylation after 30 mins by immunoblotting; type: cell-based; conditions: HEK-293T
Sequence of RAC-alpha serine/threonine-protein kinase (Homo sapiens), P31749 [M227G] (P31749 whole entry M227G): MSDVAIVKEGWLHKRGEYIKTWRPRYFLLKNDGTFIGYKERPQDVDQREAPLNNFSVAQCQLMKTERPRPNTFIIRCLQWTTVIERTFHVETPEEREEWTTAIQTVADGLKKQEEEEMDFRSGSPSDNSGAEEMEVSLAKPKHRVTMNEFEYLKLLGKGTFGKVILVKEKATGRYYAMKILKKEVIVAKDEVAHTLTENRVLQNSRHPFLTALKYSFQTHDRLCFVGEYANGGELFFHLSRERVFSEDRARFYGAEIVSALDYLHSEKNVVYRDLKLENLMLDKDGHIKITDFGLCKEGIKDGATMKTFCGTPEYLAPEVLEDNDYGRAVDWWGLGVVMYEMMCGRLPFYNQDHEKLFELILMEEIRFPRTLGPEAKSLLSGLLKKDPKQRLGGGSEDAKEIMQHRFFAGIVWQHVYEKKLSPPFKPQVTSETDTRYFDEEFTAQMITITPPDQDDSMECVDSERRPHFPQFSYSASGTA

[4] = Inhibition of myristoylated AKT3 M229G mutant expressed in HEK293T cells by in vitro immunoprecipitation kinase assay; type: cell-based; conditions: hek-293t
In short: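 Myristoylated HA-tagged Akt3 was expressed in HEK293T cells, which were lysed in Tris pH 7.5 buffer containing Triton X, protease and phosphatase inhibitors. Lysates were protein-normalised and immunoprecipitated overnight at 4°C on BSA-blocked anti-HA matrix. Kinase activity of the immunoprecipitate was measured in vitro across inhibitor concentrations to derive IC50.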

[5] = biological target: RAC-alpha serine/threonine-protein kinase (Homo sapiens, UniProt P31749, M227G); assay: Inhibition of myristoylated AKT1 M227G mutant expressed in HEK293T cells by in vitro immunoprecipitation kinase assay; type: cell-based, HEK-293T; in short: as §1
Sequence of RAC-alpha serine/threonine-protein kinase (Homo sapiens, UniProt P31749, M227G) (P31749 whole entry M227G): as above

[6] = system: RAC-alpha serine/threonine-protein kinase (Homo sapiens), P31749 [M227G]; assay: Induction of myristoylated AKT1 M227G mutant Ser473 hyperphosphorylation expressed in HEK293 cells after 30 mins by immunoblotting; conditions: HEK-293
HEK-293T [7] = assay: Induction myristoylated AKT2 M225G mutant Ser473 hyperphosphorylation expressed in HEK293T cells at 10 uM after 30 mins by immunoblotting; type: cell-based
HEK-293T [8] = assay: Induction of myristoylated AKT3 M229G mutant Ser473 hyperphosphorylation expressed in HEK293T cells at 10 uM after 30 mins by immunoblotting; type: cell-based
HEK-293T [9] = assay: Induction myristoylated AKT2 M225G mutant Thr308 hyperphosphorylation expressed in HEK293T cells at 10 uM after 30 mins by immunoblotting; type: cell-based
[10] = system: RAC-alpha serine/threonine-protein kinase (Homo sapiens), P31749 [M227G]; assay: Induction of myristoylated AKT1 M227G mutant Thr308 hyperphosphorylation expressed in HEK293 cells after 30 mins by immunoblotting; conditions: HEK-293
[11] = biological target: T1, RAC-alpha serine/threonine-protein kinase (Homo sapiens, UniProt P31749); assay: Inhibition of wild type AKT1 expressed in HEK293 cells assessed as reduction of IGF1-induced GSK3-beta Ser9 phosphorylation treated 20 mins before IGF1 stimulation by immunoblotting; type: cell-based
T1 sequence (P31749 whole entry): as the sequence (P31749 whole entry M227G) above, with G227M counted along it
In short: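 Untransfected HEK293 cells carrying endogenous Akt were serum-starved overnight. They were treated with compound for 20 min, then stimulated with 50 ng/ml IGF-1 for 10 min. DMSO stocks were diluted 1:1000. Lysates in Tris pH 7.5/Triton buffer with phosphatase inhibitors were immunoblotted for GSK3β Ser9 and Akt Thr308/Ser473 phosphorylation, read by ECL.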

[12] = biological target: T1, RAC-alpha serine/threonine-protein kinase; assay: Induction of AKT1 Ser473 phosphorylation expressed in IGF1-stimulated HEK293 cells treated 20 mins before IGF1 stimulation by immunoblotting; type: cell-based
In short: (§2)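 HEK293 cells (not transfected), serum-starved overnight, then given inhibitor for 20 min before 50 ng/ml IGF-1 for a further 10 min. Cells detached in ice-cold Ca/Mg-free PBS with 0.04% EDTA and lysed in Tris pH 7.5 Triton buffer with protease/phosphatase inhibitors. Lysates cleared at 14000 g, protein equalised by Bradford, and pThr308, pSer473 and GSK3β pSer9 read by immunoblot with ECL.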

HEK-293T [13] = assay: Induction of myristoylated AKT3 M229G mutant Thr308 hyperphosphorylation expressed in HEK293T cells at 10 uM after 30 mins by immunoblotting; type: cell-based
HEK-293T [14] = assay: Induction of myristoylated AKT2 M225G and kinase dead D289A mutant Thr308 hyperphosphorylation expressed in HEK293T cells at 10 uM after 30 mins by immunoblotting; type: cell-based
[15] = biological target: T1, RAC-alpha serine/threonine-protein kinase; assay: Induction of AKT1 Thr308 phosphorylation expressed in IGF1-stimulated HEK293 cells treated 20 mins before IGF1 stimulation by immunoblotting; type: cell-based; in short: as §2
[16] = biological target: T1, RAC-alpha serine/threonine-protein kinase; assay: Inhibition of myristoylated wild type AKT1 expressed in HEK293T cells by in vitro immunoprecipitation kinase assay; type: cell-based, HEK-293T
In short: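 Myristoylated HA-tagged wild-type or analog-sensitive Akt1/2/3 expressed in HEK293T cells, then immunoprecipitated on anti-HA matrix. The immunoprecipitate was used in an in vitro kinase assay with Tris pH 7.5 buffer containing 10 mM MgCl2, β-glycerophosphate, orthovanadate and 2 mM DTT. IC50 determined from inhibitor titration.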

- IC50 [2]: 240 nM
- inhibition [3]: Active
- IC50 [4]: 120 nM
- IC50 [5]: 28 nM
- Activity [6]: Dose-dependent effect
- Activity [10]: Dose-dependent effect
- inhibition [11]: inactive
- Activity [12]: inactive
- Activity [15]: inactive
- IC50 [16]: > 10000 nM
Compound: CC(C)(C)n1nc(Cc2cccc(I)c2)c2c(N)ncnc21
- Activity (HEK-293T [1]): Active
- Activity (HEK-293T [7]): Active
- Activity (HEK-293T [8]): Active
- Activity (HEK-293T [9]): Active
- Activity (HEK-293T [13]): Active
- Activity (HEK-293T [14]): Active
